Assay results reported in ChEMBL document CHEMBL3108742, “Structurally diverse low molecular weight activators of the mammalian pre-mRNA 3' cleavage reaction” (Bioorg Med Chem, 2014).
Calls of active or inactive are those of the source. The rule behind the calls is not given here.

Assays:
HeLa [1] = test: Induction of [alpha-32P]-UTP-labeled Simian virus 40 late pre-mRNA 3' cleavage treated with 3' cleavage factors from human HeLa cell nuclear extract after 2 hrs by PAGE analysis; assay type: cell-based; details: Betapolyomavirus macacae
Method in brief: (§1)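 Partially purified HeLa nuclear extract cleavage factors (DEAE fractions CPSF, CstF, CFm; ammonium sulfate-concentrated, dialyzed against 20 mM Na-HEPES pH 7.9 buffer) incubated with radiolabeled SV40 late poly(A) signal substrate (1–5 nM). Reaction mix: tRNA 0.1 mg/mL, 2 mM EDTA, 2 mM 2'-dATP, 2.5% polyvinyl alcohol, 10 mM HEPES pH 7.9, 25 mM ammonium sulfate, activator replacing creatine phosphate. Run 2 h at 30 °C; Proteinase K treatment, 6% denaturing gel.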

HeLa [2] = test: Induction of [alpha-32P]-UTP-labeled Simian virus 40 late pre-mRNA 3' cleavage at >= 100 uM treated with 3' cleavage factors from human HeLa cell nuclear extract after 2 hrs by PAGE analysis relative to control; assay type: cell-based; details: Betapolyomavirus macacae
Method in brief: (§2)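 Radiolabeled substrate (1–5 nM) derived from the SV40 late poly(A) signal was incubated with DEAE-sepharose CPSF, CstF and CFm fractions from HeLa nuclear extract. Test agent replaced 50 mM creatine phosphate. Reaction mix contained tRNA, 2 mM EDTA, 2 mM 2′-dATP, 2.5% polyvinyl alcohol and 10 mM HEPES pH 7.9, run at 30 °C for 2 h. Products were Proteinase K-digested, extracted, precipitated and resolved by 6% denaturing PAGE.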

[3] = Inhibition of ABI1 (unknown origin)
[4] = Inhibition of ABI2 (unknown origin)
[5] = Inhibition of ABI2 (unknown origin) at 3 uM relative to control; design: scale not given: the % may be the effect or the level left
HeLa [6] = test: Induction of [alpha-32P]-UTP-labeled Simian virus 40 late pre-mRNA 3' cleavage at 50 mM treated with 3' cleavage factors from human HeLa cell nuclear extract after 2 hrs by PAGE analysis; assay type: cell-based; details: Betapolyomavirus macacae; method in brief: as §1
HeLa [7] = test: Induction of [alpha-32P]-UTP-labeled Simian virus 40 late pre-mRNA 3' cleavage at 1 mM treated with 3' cleavage factors from human HeLa cell nuclear extract after 2 hrs by PAGE analysis; assay type: cell-based; details: Betapolyomavirus macacae; method in brief: as §2
HeLa [8] = test: Induction of [alpha-32P]-UTP-labeled Simian virus 40 late pre-mRNA 3' cleavage at 25 to 200 uM treated with 3' cleavage factors from human HeLa cell nuclear extract after 2 hrs by PAGE analysis; assay type: cell-based; details: Betapolyomavirus macacae; method in brief: as §2
HeLa [9] = test: Induction of [alpha-32P]-UTP-labeled Simian virus 40 late pre-mRNA 3' cleavage at 200 nM treated with 3' cleavage factors from human HeLa cell nuclear extract after 2 hrs by PAGE analysis in presence of calf intestinal alkaline phosphatase; assay type: cell-based; details: Betapolyomavirus macacae
HeLa [10] = test: Induction of [alpha-32P]-UTP-labeled Simian virus 40 late pre-mRNA 3' cleavage at 200 nM treated with 3' cleavage factors from human HeLa cell nuclear extract after 2 hrs by PAGE analysis; assay type: cell-based; details: Betapolyomavirus macacae; method in brief: as §2
HeLa [11] = test: Induction of [alpha-32P]-UTP-labeled Simian virus 40 late pre-mRNA 3' cleavage at 200 nM treated with 3' cleavage factors from human HeLa cell nuclear extract after 2 hrs by PAGE analysis in presence of protein tyrosine phosphatase; assay type: cell-based; details: Betapolyomavirus macacae
Protein phosphatase 1D = target: T1, Protein phosphatase 1D (Homo sapiens, UniProt O15297); test: Inhibition of N-terminal His-tagged human PPM1D (1 to 420) assessed as phosphoric acid release after 30 mins
T1 sequence (O15297 whole entry): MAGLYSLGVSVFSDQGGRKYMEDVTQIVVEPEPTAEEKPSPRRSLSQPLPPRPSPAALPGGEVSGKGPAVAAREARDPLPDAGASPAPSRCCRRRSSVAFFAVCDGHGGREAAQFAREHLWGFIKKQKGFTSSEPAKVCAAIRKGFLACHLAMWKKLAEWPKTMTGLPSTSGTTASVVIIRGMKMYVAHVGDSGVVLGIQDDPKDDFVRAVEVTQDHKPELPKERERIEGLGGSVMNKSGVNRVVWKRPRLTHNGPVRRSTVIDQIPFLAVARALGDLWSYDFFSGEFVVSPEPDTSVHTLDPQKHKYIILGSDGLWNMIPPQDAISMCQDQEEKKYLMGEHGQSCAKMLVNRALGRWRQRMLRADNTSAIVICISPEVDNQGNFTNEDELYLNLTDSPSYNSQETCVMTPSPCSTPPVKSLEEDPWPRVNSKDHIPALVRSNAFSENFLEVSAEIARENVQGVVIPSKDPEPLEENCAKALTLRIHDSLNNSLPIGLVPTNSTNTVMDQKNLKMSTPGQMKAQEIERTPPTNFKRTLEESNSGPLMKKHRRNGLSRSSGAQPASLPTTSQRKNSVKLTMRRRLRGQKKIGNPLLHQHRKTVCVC

## CNCCOP(=O)(O)O
HeLa [1]
  Activity: inactive

## CC1=CC(=O)CC(C)(C)[C@@]1(O)/C=C/C(C)=C\C(=O)O [(+)-ABSCISIC ACID]
HeLa [2]
  Activity: 10%
[3]
  IC50: 60 nM
[4]
  IC50: 70 nM
[5]
  Activity: 15%

## CN(CC(=O)O)C(=N)NP(=O)(O)O
HeLa [6]
  Activity: Active

## C[N+](C)(C)CCCOP(=O)(O)O
HeLa [1]
  Activity: inactive

## N=C(N)NCCC[C@H](N)C(=O)Nc1ccccc1
HeLa [7]
  Activity: inactive

## CC(=O)N[C@@H](CCCC[N+](C)(C)C)C(=O)N[C@@H](COP(=O)([O-])O)C(=O)O
HeLa [7]
  Activity: Active

## N=C(N)NCCC[C@H](N)C(=O)Nc1ccc2ccccc2c1
HeLa [8]
  Activity: Active

## N[C@@H](COP(=O)(O)O)C(=O)O
HeLa [7]
  Activity: inactive

## C[N+](C)(C)CCOP(=O)(O)O
HeLa [7]
  Activity: inactive

## N=C(N)NCCC[C@H](N)C(=O)Nc1cnc2ccccc2c1
HeLa [7]
  Activity: inactive

## CC[C@H](C)[C@@H]1NC(=O)[C@H](Cc2ccc(OP(=O)(O)O)cc2)NC(=O)[C@H](CC(=O)O)NC(=O)[C@H](CCC(=O)O)N[C@H](C(N)=O)CSCC(=O)[C@H](Cc2ccccc2)NC(=O)[C@H](COP(=O)(O)O)NC1=O
HeLa [9]
  Activity: inactive
HeLa [10]
  Activity: Active
HeLa [11]
  Activity: Active
Protein phosphatase 1D
  Ki: 150 nM

## N=C(N)NCCC[C@H](N)C(=O)Nc1cccc2ccccc12
HeLa [7]
  Activity: inactive

## CN(C)CCOP(=O)(O)O
HeLa [1]
  Activity: inactive

## N=C(N)NCCC[C@@H](C(=O)Nc1ccc2ccccc2c1)N1CCOCC1
HeLa [8]
  Activity: Active

## CCNC(=N)NCCC[C@H](N)C(=O)Nc1cccc2ccccc12
HeLa [7]
  Activity: inactive
